Results on 6 molecules are retold here after ChEMBL document CHEMBL2069235, “Synthesis and biological evaluation of tyrosine modified analogues of the α4β7 integrin inhibitor biotin-R₈ERY” (Bioorg Med Chem, 2012).

As a reminder, the inhibition is how much of the control response was suppressed.

Experiment [1] concerns the target T1, Integrin alpha-4/beta-7 (Mus musculus) (UniProt Q00651+P26011). Briefly: Inhibition of alpha4beta7 assessed as inhibition of Mn(2+)-activated adhesion of mouse TK-1 T cells to mouse MAdCAM-1 at 50 uM incubated for 1 hr by cell adhesion assay. It is filed as cell-based. A digest of the protocol:
(§1)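 TK-1 cells (mouse AKR/Cum α4β7+/α4β1− CD8 T lymphoma), grown at 37 °C in RPMI 1640 with 10% FCS and 0.05 mM β-mercaptoethanol, were washed and held 1 h at room temperature in HBSS/10 mM Hepes with peptide. They were then activated with 2 mM MnCl₂ and added at 10⁶ cells/well to glass slides coated with mouse MAdCAM-1-Fc (10 μg/ml, FBS-blocked). Adhesion ran 30 min.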

Experiment [2] deals with T1, Integrin alpha-4/beta-7 (Mus musculus). Briefly: Inhibition of alpha4beta7 assessed as inhibition of Mn(2+)-activated adhesion of mouse TK-1 T cells to mouse MAdCAM-1 at 100 uM incubated for 1 hr by cell adhesion assay. It is filed as cell-based. In a few lines: as §1

SMILES strings stand for the structures. *1 amine or outer side, *2 acyl side, *3 side chain or, on linkers, in order; H or OH if unused. Where a SMILES comes first, the peptide text is derived from it. [ ]: non-standard residue; d: D form. The star is where a group is joined. X7 = O=C([C@H](Cc1ccc(-c2cccc([N+](=O)[O-])c2)cc1)N[*:1])[*:2]; Phe(4-(2-MeO-Ph)) = COc1ccccc1-c1ccc(C[C@H](N)C(=O)O)cc1; X6 = COc1ccc(-c2ccc(C[C@H](N[*:1])C(=O)[*:2])cc2)cc1OC; Bip(4'-Me) = Cc1ccc(-c2ccc(C[C@H](N)C(=O)O)cc2)cc1; Biotin = O=C1N[C@H]2[C@H](CS[C@H]2CCCCC(=O)*)N1

`N=C(N)NCCC[C@H](NC(=O)CCCC[C@@H]1SC[C@@H]2NC(=O)N[C@@H]21)C(=O)N[C@@H](CCCNC(=N)N)C(=O)N[C@@H](CCCNC(=N)N)C(=O)N[C@@H](CCCNC(=N)N)C(=O)N[C@@H](CCCNC(=N)N)C(=O)N[C@@H](CCCNC(=N)N)C(=O)N[C@@H](CCCNC(=N)N)C(=O)N[C@@H](CCCNC(=N)N)C(=O)N[C@@H](CCC(=O)O)C(=O)N[C@@H](CCCNC(=N)N)C(=O)N[C@@H](Cc1ccc(O)cc1)C(=O)O` (Biotin-RRRRRRRRERY-OH): the results for the inhibition in experiment [1] and in experiment [2] were 8.73% and 18.2%, respectively.

Take `COc1ccc(-c2ccc(C[C@H](NC(=O)[C@H](CCCNC(=N)N)NC(=O)[C@H](CCC(=O)O)NC(=O)[C@H](CCCNC(=N)N)NC(=O)[C@H](CCCNC(=N)N)NC(=O)[C@H](CCCNC(=N)N)NC(=O)[C@H](CCCNC(=N)N)NC(=O)[C@H](CCCNC(=N)N)NC(=O)[C@H](CCCNC(=N)N)NC(=O)[C@H](CCCNC(=N)N)NC(=O)[C@H](CCCNC(=N)N)NC(=O)CCCC[C@@H]3SC[C@@H]4NC(=O)N[C@@H]43)C(=O)O)cc2)cc1OC` (Biotin-RRRRRRRRER[X6]-OH): the inhibition in experiment [1] was 37.9%; in experiment [2] it was 50.1%.

With `Cc1ccc(-c2ccc(C[C@H](NC(=O)[C@H](CCCNC(=N)N)NC(=O)[C@H](CCC(=O)O)NC(=O)[C@H](CCCNC(=N)N)NC(=O)[C@H](CCCNC(=N)N)NC(=O)[C@H](CCCNC(=N)N)NC(=O)[C@H](CCCNC(=N)N)NC(=O)[C@H](CCCNC(=N)N)NC(=O)[C@H](CCCNC(=N)N)NC(=O)[C@H](CCCNC(=N)N)NC(=O)[C@H](CCCNC(=N)N)NC(=O)CCCC[C@@H]3SC[C@@H]4NC(=O)N[C@@H]43)C(=O)O)cc2)cc1` (Biotin-RRRRRRRRER[Bip(4'-Me)]-OH), the inhibition in experiment [1] amounted to 47.4%; in experiment [2] it was 57.3%.

In the case of `N=C(N)NCCC[C@H](NC(=O)CCCC[C@@H]1SC[C@@H]2NC(=O)N[C@@H]21)C(=O)N[C@@H](CCCNC(=N)N)C(=O)N[C@@H](CCCNC(=N)N)C(=O)N[C@@H](CCCNC(=N)N)C(=O)N[C@@H](CCCNC(=N)N)C(=O)N[C@@H](CCCNC(=N)N)C(=O)N[C@@H](CCCNC(=N)N)C(=O)N[C@@H](CCCNC(=N)N)C(=O)N[C@@H](CCC(=O)O)C(=O)N[C@@H](CCCNC(=N)N)C(=O)N[C@@H](Cc1ccc(-c2cccc([N+](=O)[O-])c2)cc1)C(=O)O` (Biotin-RRRRRRRRER[X7]-OH), the inhibition in experiment [1] amounted to 50.5%; in experiment [2], 60.3%.

With `N=C(N)NCCC[C@H](NC(=O)[C@H](CCCNC(=N)N)NC(=O)[C@H](CC(=O)O)NC(=O)[C@H](Cc1ccc(O)cc1)NC(=O)[C@@H](CCCNC(=N)N)NC(=O)[C@@H](CCCNC(=N)N)NC(=O)[C@@H](CCCNC(=N)N)NC(=O)[C@@H](CCCNC(=N)N)NC(=O)[C@@H](CCCNC(=N)N)NC(=O)[C@@H](CCCNC(=N)N)NC(=O)[C@@H](CCCNC(=N)N)NC(=O)[C@@H](CCCNC(=N)N)NC(=O)[C@@H](CCCNC(=N)N)NC(=O)CCCC[C@@H]1SC[C@@H]2NC(=O)N[C@@H]21)C(=O)N[C@@H](CCC(=O)O)C(=O)N[C@@H](Cc1ccc(O)cc1)C(=O)O`, the inhibition worked out at 66.4% in experiment [1] and 71.3% in experiment [2].

`COc1ccccc1-c1ccc(C[C@H](NC(=O)[C@H](CCCNC(=N)N)NC(=O)[C@H](CCC(=O)O)NC(=O)[C@H](CCCNC(=N)N)NC(=O)[C@H](CCCNC(=N)N)NC(=O)[C@H](CCCNC(=N)N)NC(=O)[C@H](CCCNC(=N)N)NC(=O)[C@H](CCCNC(=N)N)NC(=O)[C@H](CCCNC(=N)N)NC(=O)[C@H](CCCNC(=N)N)NC(=O)[C@H](CCCNC(=N)N)NC(=O)CCCC[C@@H]2SC[C@@H]3NC(=O)N[C@@H]32)C(=O)O)cc1` (Biotin-RRRRRRRRER[Phe(4-(2-MeO-Ph))]-OH): the results for the inhibition in experiment [1] and in experiment [2] were 48.1% and 47.1%, respectively.
